7 compounds from ChEMBL document CHEMBL1123830, “gamma-Aminobutyric acid esters. 3. Synthesis, brain uptake, and pharmacological properties of C-18 glyceryl lipid esters of GABA with varying degree of unsaturation” (J Med Chem, 1987) can be followed below.

Molecules are shown by their SMILES.

Data set [1] relates to Mus musculus. Put plainly: Tested for the quanitity of [14C]-labeled (radioactivity) compound taken up into the brain following subcutaneous injection at a 44 mg/kg. Type of data set: functional. Put shortly:
(§1)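 Male Balb-c mice (20 ± 2 g) received ¹⁴C-labeled lipid (label on the GABA portion) sc, as diacetate salt or free amine, in 15% propylene glycol in water. Killed at 5 min; brain and liver weighed and homogenized in SDS/EDTA phosphate buffer (pH 7.6), then scintillation counted. nmol/g computed from total radioactivity. BPI = ([brain]/[liver]) × 100. Mean ± SD of three, or two, measurements.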

The nature of data set [2]: Ratio of the amount in brain as a percent of that present in liver at 5 min is expressed as Brain penetration index (BPI). Type of data set: functional. An outline of the steps:
as §1

The subject of data set [3] is Mus musculus. Put plainly: Percentage decrease in general motor activity with respect to vehicle-injected control in mice at a dose of 30 mg/kg after ip administration. The data set is classed as functional. To be noted: route intraperitoneal.
The subject of data set [4] is Mus musculus. Description: Tested for the quanitity of [14C]-labeled (radioactivity) compound taken up into the liver following subcutaneous injection at a 44 mg/kg. Type of data set: functional. An outline of the steps:
as §1

Data set [5] can be described thus: Partition coefficient in octanol/water system was determined using [14C]-labeled compounds. Type of data set: physicochemical.
A short description of data set [6]: Brain-uptake index (BUI) was determined for the compound in rat. Type of data set: functional. An outline of the steps: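 Rat carotid bolus: male Sprague-Dawley rats (200-300 g) under deep Nembutal anesthesia received a 0.15-mL bolus of ³H2O plus ¹⁴C-labeled compound in 0.01 M HEPES (pH 7.4) into the right carotid artery. Decapitated 5 s later; ipsilateral forebrain homogenized in SDS/urea/EDTA/phosphate buffer (pH 7.4). Duplicate aliquots counted by scintillation, corrected for quench and spillover. BUI = (¹⁴C/³H cpm) brain / (¹⁴C/³H cpm) injectate. Values uncorrected.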

For data set [7], the system named is Mus musculus. Put plainly: Tested for the quanitity of [14C]-labeled (radioactivity) compound taken up into the brain following subcutaneous injection at a 36 mg/kg. The data set is classed as functional. An outline of the steps:
as §1

Data set [8] concerns Mus musculus. Put plainly: Tested for the quanitity of [14C]-labeled (radioactivity) compound taken up into the liver following subcutaneous injection at a 36 mg/kg. The data set is classed as functional. Put shortly: as §1
In data set [9] the test system is Mus musculus. Description: Tested for the quanitity of [14C]-labeled (radioactivity) compound taken up into the brain following subcutaneous injection at a 100 mg/kg. The data set is classed as functional.
In data set [10] the test system is Mus musculus. Description: Tested for the quanitity of [14C]-labeled (radioactivity) compound taken up into the liver following subcutaneous injection at a 100 mg/kg. The data set is classed as functional.
The nature of data set [11]: Partition coefficient in octanol/water system was determined. The data set is classed as physicochemical.
In data set [12] the test system is Mus musculus. Put plainly: Tested for the quanitity of [14C]-labeled (radioactivity) compound taken up into the liver following subcutaneous injection at a 41 mg/kg. The data set is classed as functional. An outline of the steps:
as §1

In data set [13] the test system is Mus musculus. Put plainly: Tested for the quanitity of [14C]-labeled (radioactivity) compound taken up into the brain following subcutaneous injection at a 41 mg/kg. The data set is classed as functional. Put shortly: as §1
For data set [14], the system named is Mus musculus. Put plainly: Tested for the quanitity of [14C]-labeled (radioactivity) compound taken up into the brain following subcutaneous injection at a 54 mg/kg. The data set is classed as functional. An outline of the steps: as §1
Data set [15] deals with Mus musculus. Description: Tested for the quanitity of [14C]-labeled (radioactivity) compound taken up into the liver following subcutaneous injection t a 54 mg/kg. Type of data set: functional. Put shortly: as §1
The subject of data set [16] is Mus musculus. Put plainly: Tested for the quanitity of [14C]-labeled (radioactivity) compound taken up into the liver following subcutaneous injection at a 40 mg/kg. Type of data set: functional. Put shortly: as §1
Data set [17] relates to Mus musculus. Put plainly: Tested for the quanitity of [14C]-labeled (radioactivity) compound taken up into the brain following subcutaneous injection at a 40 mg/kg. Type of data set: functional. An outline of the steps: as §1
For data set [18], the system named is Mus musculus. Description: Tested for the quanitity of [14C]-labeled (radioactivity) compound taken up into the liver following subcutaneous injection. The data set is classed as functional.
Data set [19] has as its system Mus musculus. Put plainly: Tested for the quanitity of [14C]-labeled (radioactivity) compound taken up into the brain following subcutaneous injection. Type of data set: functional.

For `CCCCCCCCCCCCCCCCCC(=O)OCC(COC(=O)CCCN)OC(=O)CCCN` (stereo unspecified), the Activity was determined as 1.89 nM/g in the data set with Mus musculus [1] and 6.92 nM/g in the data set with Mus musculus [4]. Besides, in data set [2], the BPI is on record as 28%. This compound also showed a Decrease in the data set on Mus musculus [3] of 62.1%. The K in [5] is 8.6. Further, the BUI in [6] came to 45.1.

As for `CCCCCCCC/C=C/CCCCCCCC(=O)OCC(COC(=O)CCCN)OC(=O)CCCN` (stereo unspecified), in [2], the BPI amounted to 17%. In addition, the Activity in the data set with Mus musculus [7] turned out to be 1.07 nM/g; in the data set with Mus musculus [8], 6.32 nM/g. The compound also had a Decrease with Mus musculus [3] of 74%. This compound also gave a K in data set [5] of 6. For the same compound, in [6], the BUI stood at 53.2.

Turning to `CC/C=C/C/C=C/C/C=C/CCCCCCCC(=O)OCC(COC(=O)CCCN)OC(=O)CCCN` (stereo in doubt), the Activity with Mus musculus [9] turned out to be 2.81 nM/g; in the data set with Mus musculus [10] it was 3.79 nM/g. Also, the BPI in data set [2] amounted to 75%. The compound further showed a BUI in data set [6] of 31.5. In data set [11], this compound displayed a K of 2.13.

As to `CCCCC/C=C/C/C=C/CCCCCCCC(=O)OCC(COC(=O)CCCN)OC(=O)CCCN` (stereo in doubt; 3c (L2G2)), the Activity was determined as 8 nM/g in the data set with Mus musculus [12] and 7.74 nM/g in the data set with Mus musculus [13]. Moreover, the BPI in data set [2] stood at 97%. The BUI in data set [6] is recorded as 25.9. Moreover, the K in data set [11] stood at 4.2.

On to `CCCCC/C=C/C/C=C/CCCCCCCC(=O)OCC(COC(=O)CCCN)OC(=O)CCCN` (stereo in doubt; 3c), for which the Activity was 1.32 nM/g in the data set with Mus musculus [14] and 9.19 nM/g in the data set on Mus musculus [15]. In addition, the BPI in data set [2] was 14%. The Decrease in the data set on Mus musculus [3] was 89.3%.

`CC/C=C/C/C=C/C/C=C/CCCCCCCC(=O)OCC(COC(=O)CCCN)OC(=O)CCCN` (stereo in doubt; 3d): the BPI in data set [2] was found to be 15%. Besides, the results for the Activity in the data set on Mus musculus [16] and in the data set on Mus musculus [17] were 7.86 nM/g and 1.07 nM/g, respectively. In addition, in the data set with Mus musculus [3], the Decrease worked out at 82.6%.

In the case of `NCCCC(=O)O` [GAMMA-AMINOBUTYRIC ACID], the Activity with Mus musculus [18] was found to be 4.2 nM/g; in the data set with Mus musculus [19] it was 0.041 nM/g. Further, the BPI in data set [2] worked out at 0.96%. In the data set with Mus musculus [3], this compound yielded a Decrease of 62.1%. The K in [5] came to 0.004. In [6], this compound gave a BUI of 2.
